High-throughput results from PubChem BioAssay.
mABHD4 FP – ABHD4 (mouse) inhibition, primary FP screen; inhibition, % at 8.92 µM; AID 720543; purified mABHD4, FP-Rh probe fluorescence polarization; hit rate 0.54% among 370,000;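 active = inhibition exceeding the mean over every tested compound plus 3 SD, cut at about 30% in these data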;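 note: 0% = plate median of compound wells and 100% = S159A mutant with DMSO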
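system = mouse ABHD4 enzyme, wild type | medium = HEPES pH 7.0, NaCl, Pluronic buffer | also added = FP-Rh probe | incubation = Enzyme–compound pre-incubation 45 min, then probe 60 min, both 25 °C | technique = fluorescence polarization, excitation 525 nm, emission 598 nm, BODIPY TMR filters | controls = S159A mutant high control, sample median low control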
pPAFAH FP inh – inhibitors of human plasma PAF acetylhydrolase (pPAFAH) | Q13093 | recombinant pPAFAH, FP-rhodamine probe fluorescence polarization | inhibition, % at 3.39 µM | hit rate 1.5% among 330,000;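 active = inhibition above the mean inhibition across the screen plus 3 SD, cut at about 25% in these data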;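 note: inhibitors block binding of the rhodamine activity-based probe so polarization drops; 0% = enzyme with DMSO and 100% = wells lacking pPAFAH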
SIAE primary – blocks human sialic acid acetylesterase; Q9HAT2; hit rate 0.69% among 370,000; SIAE FP-Rh probe binding, fluorescence polarization; inhibition, % at 9.66 µM;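 active = inhibition above a cutoff: mean of compounds within the control limits plus 3 SD of those, cut at about 17% in these data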;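 note: 0% = plate median of compound wells and 100% = probe without SIAE protein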
Target sequence (Q9HAT2 whole entry, looked up): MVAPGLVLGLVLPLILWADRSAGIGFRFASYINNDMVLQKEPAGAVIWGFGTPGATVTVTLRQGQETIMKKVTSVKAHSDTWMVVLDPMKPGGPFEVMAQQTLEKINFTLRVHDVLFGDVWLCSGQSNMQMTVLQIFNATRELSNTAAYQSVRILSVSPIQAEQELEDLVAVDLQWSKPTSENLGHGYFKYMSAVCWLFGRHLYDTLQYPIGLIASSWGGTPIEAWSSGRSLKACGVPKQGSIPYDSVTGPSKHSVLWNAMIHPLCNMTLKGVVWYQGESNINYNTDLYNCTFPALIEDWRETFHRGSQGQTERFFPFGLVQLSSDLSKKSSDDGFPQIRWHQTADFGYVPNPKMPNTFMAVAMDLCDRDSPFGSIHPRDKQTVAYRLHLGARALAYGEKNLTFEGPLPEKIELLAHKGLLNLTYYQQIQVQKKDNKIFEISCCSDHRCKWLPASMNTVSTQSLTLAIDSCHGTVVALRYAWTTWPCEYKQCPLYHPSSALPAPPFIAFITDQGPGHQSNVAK
HTRA1 inhibitor – inhibitors of human serine peptidase HTRA1. Q92743. recombinant HTRA1, FP-rhodamine activity-based probe, fluorescence polarization. inhibition, % at 5.96 µM. hit rate 0.5% among 340,000. AID 504803; in the data active = inhibition above about 36%;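 note: 0% = enzyme with DMSO and 100% = wells lacking enzyme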
TCR CD3 inh – blocks the human TCR-CD3 interaction; TAMRA-labeled TCR probe fluorescence, biochemical; inhibition, % at 9.4 µM; hit rate 0.37% among 360,000; AID 651800; in the data active = inhibition above about 19%;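 note: recombinant mutant TCR 2C K166C tagged with TAMRA read by polarization; 0% = receptor in buffer alone and 100% = receptor with positive control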
SIAE inh conf – confirmation of human SIAE inhibitors | shares compounds with SIAE primary | SIAE FP-Rh activity-based probe, fluorescence polarization | inhibition, % at 9.66 µM | hit rate 13% among 2,300 | AID 1117263;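 active = mean inhibition of the replicates above the hit cutoff set in the primary screen, cut at about 17% in these data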;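 note: 0% = SIAE with DMSO and probe and 100% = probe without SIAE; inhibitors lower polarization as more probe stays unbound to SIAE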
* marks the source's active call; other numbers are inactive results. Hits are enriched below; roughly 2.3% of the tested compounds scored in any of these assays.

`O=C(Nc1ccc(F)cc1)OCCCN1C(=O)CCC12CCCCC2` gave mABHD4 FP -9 and SIAE primary 9.
For CC(=O)c1ccc(OCC(=O)NC(=O)NC2CCCC2)cc1 the results were mABHD4 FP 3, SIAE primary 18*, HTRA1 inhibitor 3, TCR CD3 inh 3 and SIAE inh conf 4.
For O=C(OCC(=O)c1c[nH]c2ccccc12)c1cccc([N+](=O)[O-])c1 the results were mABHD4 FP -11, pPAFAH FP inh 1, SIAE primary 21*, HTRA1 inhibitor -23, TCR CD3 inh -5 and SIAE inh conf -2.
O=c1oc2cc(O)ccc2cc1-c1nc2c(s1)CCc1ccccc1-2 was read as mABHD4 FP 13, pPAFAH FP inh 18, SIAE primary 19*, HTRA1 inhibitor -2, TCR CD3 inh 0 and SIAE inh conf -7.
`Cc1ccccc1NC(=O)CC1SC(=O)N(c2ccccc2)C1=O` (stereo not drawn) gave mABHD4 FP 1, pPAFAH FP inh 8, SIAE primary 14, HTRA1 inhibitor -8 and TCR CD3 inh -18.
For CCCCOc1ccc(C(=O)NC2CCCCN(Cc3cccc(Cl)c3)C2=O)cc1 (stereo not drawn) the results were mABHD4 FP -7 and SIAE primary -2.
For CCC(CC)c1nnc(NC(=O)CCS(=O)(=O)Cc2ccccc2)s1 the results were mABHD4 FP 1, pPAFAH FP inh 8, SIAE primary 6, HTRA1 inhibitor -4 and TCR CD3 inh 7.
For CN1OC[C@@H]2CN[C@H](c3ccc(-n4ccnc4)cc3)C[C@@H]21 the results were mABHD4 FP 3, SIAE primary 2 and TCR CD3 inh 7.
`CC(=O)c1c(C)[nH]c(C(=O)NCc2ccccc2)c1C` gave mABHD4 FP 0, pPAFAH FP inh 1, SIAE primary 26*, HTRA1 inhibitor -1, TCR CD3 inh 3 and SIAE inh conf -1.
S=C(NNc1ccnc2cc(Cl)ccc12)Nc1ccccc1Cl was read as mABHD4 FP 17, pPAFAH FP inh 11, SIAE primary 24*, HTRA1 inhibitor -10, TCR CD3 inh 7 and SIAE inh conf 20*.
`CN(C)CCCn1c(SCC(=O)Nc2sc3c(c2C#N)CCCC3)nnc1-c1ccncc1` gave mABHD4 FP 16, pPAFAH FP inh 2, SIAE primary 9, HTRA1 inhibitor 5 and TCR CD3 inh 2.
Screening CN(CC(=O)Nc1cccc(F)c1)C(=O)c1ccc(C2SCCS2)cc1 returned mABHD4 FP 2, pPAFAH FP inh -2, SIAE primary 20*, HTRA1 inhibitor -12, TCR CD3 inh 11 and SIAE inh conf 48*.
For CCCCN(C)C(=O)CN1C(=O)C2CCCCN2C(=O)c2ccccc21 (stereo not drawn) the results were mABHD4 FP -3 and SIAE primary 0.
`CN(C)C(=O)c1cnc(Cc2c[nH]c3ccccc23)c(I)c1` gave mABHD4 FP 6, SIAE primary 18*, TCR CD3 inh -4 and SIAE inh conf -5.
`COC(=O)C1(C(=O)OC)c2ccccc2CN(S(=O)(=O)c2ccc(C)cc2)C1CC(C)=O` (stereo not drawn) gave mABHD4 FP -3, SIAE primary 0 and TCR CD3 inh 8.
Cc1nnc(C)n1/N=C/c1c(O)ccc2ccccc12 was read as mABHD4 FP -3, pPAFAH FP inh 3, SIAE primary -4, HTRA1 inhibitor 4 and TCR CD3 inh 4.
Fc1ccc2cnc(-c3ccsc3)cc2c1 was read as mABHD4 FP -4, SIAE primary -1 and TCR CD3 inh 5.
`CCOc1ccc(CN2C(=O)c3ccccc3C2=O)cc1C(=O)O` gave mABHD4 FP 2, pPAFAH FP inh 3, SIAE primary 3, HTRA1 inhibitor 0 and TCR CD3 inh 3.
O=C1C2CC=CCC2C(=O)N1c1ccc(NCCc2ccccc2F)c([N+](=O)[O-])c1 (stereo not drawn) was read as mABHD4 FP -1, pPAFAH FP inh 7, SIAE primary 17*, HTRA1 inhibitor -1, TCR CD3 inh 6 and SIAE inh conf 2.
For O=C(Nc1ccc2[nH]c(=S)sc2c1)Nc1ccccc1F the results were mABHD4 FP -12, pPAFAH FP inh 14, SIAE primary 26*, HTRA1 inhibitor -19, TCR CD3 inh 1 and SIAE inh conf -6.
For Cc1nc(SCC(=O)N(CC(C)C)C2CCS(=O)(=O)C2)c2ccccc2n1 (stereo not drawn) the results were mABHD4 FP 3, pPAFAH FP inh -8, SIAE primary 17*, HTRA1 inhibitor 3, TCR CD3 inh 0 and SIAE inh conf -1.
Cc1cccc(C(=O)NCC(c2ccco2)N2CCc3ccccc32)c1 (stereo not drawn) was read as mABHD4 FP 8, pPAFAH FP inh 5, SIAE primary 22*, HTRA1 inhibitor -9, TCR CD3 inh 2 and SIAE inh conf 9.
COC(=O)[C@H]1C[C@@H]1[C@H](NC(=O)[C@H]1C[C@@H]1[C@H](NC(=O)OCc1ccccc1)c1ccccc1)c1ccccc1 was read as mABHD4 FP -14, pPAFAH FP inh 1, SIAE primary 20*, HTRA1 inhibitor -24, TCR CD3 inh -2 and SIAE inh conf -3.
Screening Cc1c(Cl)cccc1NC(=O)CNC(=O)C1CC(=O)N(C2CCCC2)C1 (stereo not drawn) returned mABHD4 FP -6, pPAFAH FP inh 3, SIAE primary 21*, HTRA1 inhibitor 5, TCR CD3 inh -4 and SIAE inh conf 0.
Screening COC(=O)CCCCCc1ccc(C(C)=O)s1 returned mABHD4 FP 1, pPAFAH FP inh 2, SIAE primary 17*, HTRA1 inhibitor 4, TCR CD3 inh 3 and SIAE inh conf 6.
Screening Cc1cccc(-c2cnc(C(O)c3ccc(F)c(C)c3)[nH]2)c1 (stereo not drawn) returned mABHD4 FP 3, SIAE primary 6 and TCR CD3 inh -6.
Screening Cc1ccccc1CN1CCN(C(=O)[C@H]2O[C@@H](n3cnc(C(N)=O)n3)[C@H](O)[C@@H]2O)CC1 returned mABHD4 FP -3, SIAE primary 19*, TCR CD3 inh 4 and SIAE inh conf 29*.
`CN(C(=O)COC(=O)c1ccc(Cl)c(S(=O)(=O)N2CCCCCC2)c1)C1CCS(=O)(=O)C1` (stereo not drawn) gave mABHD4 FP 4, pPAFAH FP inh 1, SIAE primary 19*, HTRA1 inhibitor -1, TCR CD3 inh -1 and SIAE inh conf 3.
`CC(C)CNC(=O)C1Nc2ccccc2C2C=CCC12` (stereo not drawn) gave mABHD4 FP 13, pPAFAH FP inh 9, SIAE primary 20*, HTRA1 inhibitor 12, TCR CD3 inh -7 and SIAE inh conf 5.
